Assay results reported in ChEMBL document CHEMBL5032499, “A Druglike Small Molecule that Targets r(CCUG) Repeats in Myotonic Dystrophy Type 2 Facilitates Degradation by RNA Quality Control Pathways” (J Med Chem, 2021).
Active and inactive are the calls of the source. The calls are words filed in the database; no cut-off is given here.

Tests used:
[1] = species: Homo sapiens; assay: Inhibition of r(CCUG)12-MBNL1 complex formation (unknown origin) assessed as rescue of IR exon 11 splicing defect at 5 uM by RT-PCR analysis; design: scale not given: the % may be the effect or the level left
How it was run: (§1)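 DM2 patient fibroblasts were treated at ~40% confluency for 48 h. About 1 μg of total RNA was reverse transcribed, and IR exon 11 was PCR-amplified for 35 cycles (95 °C/58 °C/72 °C). Products were resolved on 2% agarose stained with ethidium bromide and quantified by densitometry. Percent rescue was calculated as (DM2 untreated − treated exclusion)/(DM2 untreated − WT exclusion) × 100.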

[2] = Induction of disruption of r(CCUG)12-MBNL1 complex (unknown origin) incubated for 15 mins by TR-FRET assay; design: species or system Homo sapiens
How it was run: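 Biotinylated r(CCUG)12 was folded at 60 °C for 5 min in 20 mM HEPES pH 7.5, 110 mM KCl, 10 mM NaCl. It was then brought to assay buffer (plus 2 mM MgCl2, 2 mM CaCl2, 5 mM DTT, 0.1% BSA, 0.5% Tween-20) and preincubated 15 min with MBNL1-His6 (final 80 nM RNA, 60 nM protein). Compound was added for 15 min, then streptavidin-XL665 (40 nM) and anti-His6-Tb (0.44 ng/μL) for 30 min at room temperature. TR-FRET 545/665 ratios were read; IC50 was taken from dose-response fits.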

[3] = system: Fibroblast; assay: Inhibition of r(CCUG)12-MBNL1 complex formation in DM2-patient derived fibroblast assessed as reduction in complex in nuclear foci per cell at 5 uM by immunofluorescence imaging analysis; type: tissue-based; conditions: Homo sapiens
[4] = system: Fibroblast; assay: Effect on MAP4K4 exon 22a splicing in DM2-patient derived fibroblast; type: tissue-based; conditions: Homo sapiens
[5] = system: Fibroblast; assay: Reduction in CNBP intron 1 level in DM2 patient derived fibroblast at 5 uM by RT-qPCR analysis; type: functional, tissue-based; conditions: Homo sapiens
How it was run: (§2)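 DM2 patient fibroblasts (DMEM, 20% FBS) were treated at 40% confluency for 48 h. Total RNA was then extracted and transcript levels were measured by RT-qPCR, normalized to GAPDH (n = 6 replicates per concentration, 2 independent experiments).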

[6] = system: Fibroblast; assay: Effect on CNBP mature mRNA level in DM2 patient derived fibroblast at 0.2 to 5 uM by RT-qPCR analysis; type: functional, tissue-based; conditions: Homo sapiens, dose 0.2-5 µM; how it was run: as §2
[7] = system: Fibroblast; assay: Effect on CNBP mature mRNA level in wild type human fibroblast at 0.2 to 5 uM by RT-qPCR analysis; type: functional, tissue-based; conditions: dose 0.2-5 µM
How it was run: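 Wild-type GM07492 fibroblasts were grown in MEM with 10% FBS. They were treated at 40% confluency for 48 h, and total RNA was extracted. Transcript level was measured by RT-qPCR normalized to GAPDH (n = 6 per concentration, 2 independent experiments).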

[8] = Binding affinity to Base-paired RNA (unknown origin) assessed as dissociation constant incubated for 30 mins by microscale thermophoresis; design: species or system Homo sapiens
How it was run: (§3)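 Microscale thermophoresis with Cy5-labeled RNA (5 nM) folded in 8 mM Na2HPO4 pH 7.0, 185 mM NaCl, 1 mM EDTA at 60 °C for 5 min, then slowly cooled. The RNA was added to 1:1 serial compound dilutions in the same buffer, giving 0.05% Tween-20 final, and held 30 min at room temperature. Kd was fit to a quadratic binding equation; values are the mean of two independent experiments.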

[9] = Binding affinity to r(CCUG)12 (unknown origin) assessed as apparent dissociation constant incubated for 30 mins by microscale thermophoresis; design: species or system Homo sapiens; conditions: read-out: Kd(app); how it was run: as §3
[10] = species: Homo sapiens; assay: Inhibition of r(CCUG)12-MBNL1 complex formation (unknown origin) assessed as rescue of IR exon 11 splicing defect at 1 uM by RT-PCR analysis; design: scale not given: the % may be the effect or the level left; how it was run: as §1
[11] = system: Fibroblast; assay: Effect on IR exon 11 exclusion in wild type human fibroblast at 0.2 to 5 uM by RT-qPCR analysis; type: functional, tissue-based; conditions: dose 0.2-5 µM
[12] = system: Fibroblast; assay: Cytotoxicity against DM2 patient derived fibroblast assessed as cell viability at 5 uM incubated for 48 hrs by Cell Titre-Glo assay; type: cell-based; conditions: human
How it was run: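 DM2 patient-derived fibroblasts were grown in high-glucose DMEM with 20% FBS at 37 °C, 5% CO2. After 48 h of compound treatment, viability was read as CellTiter-Glo luminescence after 10 min at room temperature (n = 6 replicates, one independent experiment).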

[13] = system: Fibroblast; assay: Reduction in CNBP intron 1 level in DM2 patient derived fibroblast at 1 uM by RT-qPCR analysis; type: functional, tissue-based; conditions: Homo sapiens; how it was run: as §2

- Activity [1]: 30%
- IC50 [2]: 2 µM
- Kd [8]: > 20 µM
- Kd [9]: 0.192 µM
- Activity [10]: 33%
Structure (SMILES): Cc1ccc2nc(Nc3ccc4nc(C)sc4c3)nc(NCCCO)c2c1
- inhibition [3]: 30%
- Activity [4]: inactive
- Activity [5]: Active
- Activity [6]: inactive
- Activity [7]: inactive
- Activity [11]: inactive
- Activity [12]: Non-Toxic
- Activity [13]: Active
